According to ChEMBL document CHEMBL4819122, “Novel 4-(piperazin-1-yl)quinolin-2(1H)-one bearing thiazoles with antiproliferative activity through VEGFR-2-TK inhibition” (Bioorg Med Chem, 2021):
Calls of active or inactive are those of the source. The rule behind the calls is not given here.

Tests used:
CCRF-CEM = experiment: Cytotoxicity against human CCRF-CEM assessed as growth inhibition at 10 uM by NCI protocol relative to control; format: functional; settings: read-out: GI
Outline: (§1)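 Run by NCI as a single-dose screen at 10 μM across the sixty-cell-line panel, which covers nine human tumour tissue types. The read-out is percent growth inhibition of treated cells relative to untreated cells.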

HL-60 = experiment: Cytotoxicity against human HL60 assessed as growth inhibition at 10 uM by NCI protocol relative to control; format: functional; settings: read-out: GI; outline: as §1
K562 = experiment: Cytotoxicity against human K-562 assessed as growth inhibition at 10 uM by NCI protocol relative to control; format: functional; settings: read-out: GI; outline: as §1
MOLT-4 = experiment: Cytotoxicity against human MOLT-4 assessed as growth inhibition at 10 uM by NCI protocol relative to control; format: functional; settings: read-out: GI; outline: as §1
RPMI-8226 = experiment: Cytotoxicity against human RPMI-8226 assessed as growth inhibition at 10 uM by NCI protocol relative to control; format: functional; settings: read-out: GI; outline: as §1
SR = experiment: Cytotoxicity against human SR assessed as growth inhibition at 10 uM by NCI protocol relative to control; format: functional; settings: read-out: GI
Outline: (§2)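 Run by the NCI under its standard protocol: one dose of 10 μM against a sixty-line panel from nine human tumour tissues. Result given as percent growth inhibition of treated cells relative to untreated cells.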

A549 = experiment: Cytotoxicity against human A549 assessed as growth inhibition at 10 uM by NCI protocol relative to control; format: functional; settings: read-out: GI; outline: as §1
EKVX = experiment: Cytotoxicity against human EKVX assessed as growth inhibition at 10 uM by NCI protocol relative to control; format: functional; settings: read-out: GI; outline: as §1
HOP-92 = experiment: Cytotoxicity against human HOP-92 assessed as growth inhibition at 10 uM by NCI protocol relative to control; format: functional; settings: read-out: GI; outline: as §1
NCI-H23 = experiment: Cytotoxicity against human NCI-H23 assessed as growth inhibition at 10 uM by NCI protocol relative to control; format: functional; settings: read-out: GI; outline: as §1
NCI-H322M = experiment: Cytotoxicity against human NCI-H322M assessed as growth inhibition at 10 uM by NCI protocol relative to control; format: functional; settings: read-out: GI; outline: as §1
NCI-H460 = experiment: Cytotoxicity against human NCI-H460 assessed as growth inhibition at 10 uM by NCI protocol relative to control; format: functional; settings: read-out: GI; outline: as §1
NCI-H522 = experiment: Cytotoxicity against human NCI-H522 assessed as growth inhibition at 10 uM by NCI protocol relative to control; format: functional; settings: read-out: GI; outline: as §1
HCC 2998 = experiment: Cytotoxicity against human HCC-2998 assessed as growth inhibition at 10 uM by NCI protocol relative to control; format: functional; settings: read-out: GI; outline: as §1
HCT-116 = experiment: Cytotoxicity against human HCT-116 assessed as growth inhibition at 10 uM by NCI protocol relative to control; format: functional; settings: read-out: GI; outline: as §1
HCT-15 = experiment: Cytotoxicity against human HCT-15 assessed as growth inhibition at 10 uM by NCI protocol relative to control; format: functional; settings: read-out: GI; outline: as §1
HT-29 = experiment: Cytotoxicity against human HT29 assessed as growth inhibition at 10 uM by NCI protocol relative to control; format: functional; settings: read-out: GI; outline: as §1
SW-620 = experiment: Cytotoxicity against human SW-620 assessed as growth inhibition at 10 uM by NCI protocol relative to control; format: functional; settings: read-out: GI; outline: as §2
SF-295 = experiment: Cytotoxicity against human SF-295 assessed as growth inhibition at 10 uM by NCI protocol relative to control; format: functional; settings: read-out: GI; outline: as §1
SF-539 = experiment: Cytotoxicity against human […] assessed as growth inhibition at 10 uM by NCI protocol relative to control; format: functional; settings: read-out: GI; outline: as §1
SNB-19 = experiment: Cytotoxicity against human SNB-19 assessed as growth inhibition at 10 uM by NCI protocol relative to control; format: functional; settings: read-out: GI; outline: as §2
SNB-75 = experiment: Cytotoxicity against human SNB-75 assessed as growth inhibition at 10 uM by NCI protocol relative to control; format: functional; settings: read-out: GI; outline: as §2
U-251 = experiment: Cytotoxicity against human U251 assessed as growth inhibition at 10 uM by NCI protocol relative to control; format: functional; settings: read-out: GI; outline: as §2
LOX IMVI = experiment: Cytotoxicity against human LOX IMVI assessed as growth inhibition at 10 uM by NCI protocol relative to control; format: functional; settings: read-out: GI; outline: as §1
Malme-3M = experiment: Cytotoxicity against human MALME-3M assessed as growth inhibition at 10 uM by NCI protocol relative to control; format: functional; settings: read-out: GI; outline: as §1
M14 = experiment: Cytotoxicity against human M14 assessed as growth inhibition at 10 uM by NCI protocol relative to control; format: functional; settings: read-out: GI; outline: as §1
MDA-MB-435 = experiment: Cytotoxicity against human MDA-MB-435 assessed as growth inhibition at 10 uM by NCI protocol relative to control; format: functional, cell-based; outline: as §1
SK-MEL-28 = experiment: Cytotoxicity against human SK-MEL-28 assessed as growth inhibition at 10 uM by NCI protocol relative to control; format: functional; settings: read-out: GI; outline: as §1
SK-MEL-5 = experiment: Cytotoxicity against human SK-MEL-5 assessed as growth inhibition at 10 uM by NCI protocol relative to control; format: functional; settings: read-out: GI; outline: as §1
UACC-257 = experiment: Cytotoxicity against human UACC-257 assessed as growth inhibition at 10 uM by NCI protocol relative to control; format: functional; settings: read-out: GI; outline: as §2
UACC-62 = experiment: Cytotoxicity against human UACC-62 assessed as growth inhibition at 10 uM by NCI protocol relative to control; format: functional; settings: read-out: GI; outline: as §2
IGROV-1 = experiment: Cytotoxicity against human IGROVI assessed as growth inhibition at 10 uM by NCI protocol relative to control; format: functional; settings: read-out: GI; outline: as §1
OVCAR-4 = experiment: Cytotoxicity against human OVCAR-4 assessed as growth inhibition at 10 uM by NCI protocol relative to control; format: functional; settings: read-out: GI; outline: as §1
OVCAR-8 = experiment: Cytotoxicity against human OVCAR-8 assessed as growth inhibition at 10 uM by NCI protocol relative to control; format: functional; settings: read-out: GI; outline: as §1
NCI/ADR-RES = experiment: Cytotoxicity against human NCl/ADR-RES assessed as growth inhibition at 10 uM by NCI protocol relative to control; format: functional; settings: read-out: GI; outline: as §1
SK-OV-3 = experiment: Cytotoxicity against human SK-OV-3 assessed as growth inhibition at 10 uM by NCI protocol relative to control; format: functional; settings: read-out: GI; outline: as §1
786-0 = experiment: Cytotoxicity against human 786-0 assessed as growth inhibition at 10 uM by NCI protocol relative to control; format: functional; settings: read-out: GI; outline: as §1
A498 = experiment: Cytotoxicity against human A498 assessed as growth inhibition at 10 uM by NCI protocol relative to control; format: functional; settings: read-out: GI; outline: as §1
ACHN = experiment: Cytotoxicity against human ACHN assessed as growth inhibition at 10 uM by NCI protocol relative to control; format: functional; settings: read-out: GI; outline: as §1
CAKI-1 = experiment: Cytotoxicity against human Caki1 assessed as growth inhibition at 10 uM by NCI protocol relative to control; format: functional; settings: read-out: GI; outline: as §1
RXF 393 = experiment: Cytotoxicity against human RXF 393 assessed as growth inhibition at 10 uM by NCI protocol relative to control; format: functional; settings: read-out: GI; outline: as §1
SN12C = experiment: Cytotoxicity against human SN12C assessed as growth inhibition at 10 uM by NCI protocol relative to control; format: functional; settings: read-out: GI; outline: as §2
TK-10 = experiment: Cytotoxicity against human TK-10 assessed as growth inhibition at 10 uM by NCI protocol relative to control; format: functional; settings: read-out: GI; outline: as §2
UO-31 = experiment: Cytotoxicity against human UO31 assessed as growth inhibition at 10 uM by NCI protocol relative to control; format: functional; settings: read-out: GI; outline: as §2
PC-3 = experiment: Cytotoxicity against human PC3 assessed as growth inhibition at 10 uM by NCI protocol relative to control; format: functional; settings: read-out: GI; outline: as §1
DU-145 = experiment: Cytotoxicity against human DU-145 assessed as growth inhibition at 10 uM by NCI protocol relative to control; format: functional; settings: read-out: GI; outline: as §1
MCF7 = experiment: Cytotoxicity against human MCF7 assessed as growth inhibition at 10 uM by NCI protocol relative to control; format: functional; settings: read-out: GI; outline: as §1
MDA-MB-231 = experiment: Cytotoxicity against human MDA-MB-231 assessed as growth inhibition at 10 uM by NCI protocol relative to control; format: functional; settings: read-out: GI; outline: as §1
Hs-578T = experiment: Cytotoxicity against human HS 578T assessed as growth inhibition at 10 uM by NCI protocol relative to control; format: functional; settings: read-out: GI; outline: as §1
BT-549 = experiment: Cytotoxicity against human BT-549 assessed as growth inhibition at 10 uM by NCI protocol relative to control; format: functional; settings: read-out: GI; outline: as §1
T47D [1] = experiment: Cytotoxicity against human T-47D assessed as growth inhibition at 10 uM by NCI protocol relative to control; format: functional; settings: read-out: GI; outline: as §2
MDA-MB-468 = experiment: Cytotoxicity against human MDA-MB-468 assessed as growth inhibition at 10 uM by NCI protocol relative to control; format: functional; settings: read-out: GI; outline: as §1
T47D [2] = experiment: Cytotoxicity against human T47D cells assessed as reduction in cell viability after 3 hrs by MTT assay

COc1ccc(-c2csc(NC(=O)CN3CCN(c4cc(=O)[nH]c5ccc(F)cc45)CC3)n2)cc1
inhibition of growth at 10 µM (CCRF-CEM): 29.8% | inhibition of growth at 10 µM (HL-60): 23.5% | inhibition of growth at 10 µM (K562): 30.1% | inhibition of growth at 10 µM (MOLT-4): 46.7% | inhibition of growth at 10 µM (RPMI-8226): 40.9% | inhibition of growth at 10 µM (SR): 34.7% | inhibition of growth at 10 µM (A549): 29.5% | inhibition of growth at 10 µM (EKVX): 24.9% | inhibition of growth at 10 µM (HOP-92): 25.4% | inhibition of growth at 10 µM (NCI-H23): 16.6% | inhibition of growth at 10 µM (NCI-H322M): 12.6% | inhibition of growth at 10 µM (NCI-H460): 12.5% | inhibition of growth at 10 µM (NCI-H522): 21.6% | inhibition of growth at 10 µM (HCC 2998): 15.8% | inhibition of growth at 10 µM (HCT-116): 15.9% | inhibition of growth at 10 µM (HCT-15): 26.6% | inhibition of growth at 10 µM (HT-29): 22.1% | inhibition of growth at 10 µM (SW-620): 34.6% | inhibition of growth at 10 µM (SF-295): 17.5% | inhibition of growth at 10 µM (SF-539): 30.5% | inhibition of growth at 10 µM (SNB-19): 15.3% | inhibition of growth at 10 µM (SNB-75): 23.9% | inhibition of growth at 10 µM (U-251): 30.3% | inhibition of growth at 10 µM (LOX IMVI): 20.8% | inhibition of growth at 10 µM (Malme-3M): 33.6% | inhibition of growth at 10 µM (M14): 19.2% | growth inhibition (GI) (MDA-MB-435): inactive | inhibition of growth at 10 µM (SK-MEL-28): 13.7% | inhibition of growth at 10 µM (SK-MEL-5): 25.4% | inhibition of growth at 10 µM (UACC-257): 14.5% | inhibition of growth at 10 µM (UACC-62): 28.1% | inhibition of growth at 10 µM (IGROV-1): 45.6% | inhibition of growth at 10 µM (OVCAR-4): 25.1% | inhibition of growth at 10 µM (OVCAR-8): 17.2% | inhibition of growth at 10 µM (NCI/ADR-RES): 20.5% | inhibition of growth at 10 µM (SK-OV-3): 10.4% | inhibition of growth at 10 µM (786-0): 19.3% | inhibition of growth at 10 µM (A498): 49.9% | inhibition of growth at 10 µM (ACHN): 27.7% | inhibition of growth at 10 µM (CAKI-1): 46.8% | inhibition of growth at 10 µM (RXF 393): 20.3% | inhibition of growth at 10 µM (SN12C): 29.1% | inhibition of growth at 10 µM (TK-10): 31.8% | inhibition of growth at 10 µM (UO-31): 24.9% | inhibition of growth at 10 µM (PC-3): 35.8% | inhibition of growth at 10 µM (DU-145): 40% | inhibition of growth at 10 µM (MCF7): 28.4% | inhibition of growth at 10 µM (MDA-MB-231): 24.5% | inhibition of growth at 10 µM (Hs-578T): 32.9% | inhibition of growth at 10 µM (BT-549): 18.6% | inhibition of growth at 10 µM (T47D [1]): 69.2% | inhibition of growth at 10 µM (MDA-MB-468): 32% | IC50 (T47D [2]): 16.9 µM
